Source: PubChem BioAssay (several laboratories)
NPY Y2 blocker – blocks the human neuropeptide Y Y2 receptor. 140,000 compounds, 0.99% hits. inhibition, % at 2.7 µM. NPY-Y2 expressing cells, antagonist mode. P49146; in the data active = inhibition above about 17%;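 also: 0% = vehicle with agonist challenge and 100% = reference antagonist with challenge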
NPY1 pot ag – human NPY-Y1 potentiation or agonism, primary screen; P25929; NPY-Y1 expressing cells, potentiator/agonist activation; activation, % at 3.6 µM; 220,000 compounds, 0.37% hits; AID 1304; in the data active = activation above about 33%, passing the limit was not always enough;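 also: cells stimulated with NPY at EC10 then isoproterenol at EC100; 0% = low agonist plus stimulus and 100% = saturating agonist plus stimulus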
EP2 antag – blocks the human prostaglandin E2 receptor EP2. 260,000 compounds, 0.52% hits. C6 glioma cells expressing human EP2, cAMP TR-FRET; cells stimulated with saturating PGE2. P43116. AID 1422. inhibition, % at 25 µM;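 active = percent inhibition above 40 after rounding to a whole number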;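 also: rat C6 glioma host cells with rolipram phosphodiesterase inhibitor present; the protocol text gives 20 µM as final concentration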
Target sequence (P43116 whole entry, looked up): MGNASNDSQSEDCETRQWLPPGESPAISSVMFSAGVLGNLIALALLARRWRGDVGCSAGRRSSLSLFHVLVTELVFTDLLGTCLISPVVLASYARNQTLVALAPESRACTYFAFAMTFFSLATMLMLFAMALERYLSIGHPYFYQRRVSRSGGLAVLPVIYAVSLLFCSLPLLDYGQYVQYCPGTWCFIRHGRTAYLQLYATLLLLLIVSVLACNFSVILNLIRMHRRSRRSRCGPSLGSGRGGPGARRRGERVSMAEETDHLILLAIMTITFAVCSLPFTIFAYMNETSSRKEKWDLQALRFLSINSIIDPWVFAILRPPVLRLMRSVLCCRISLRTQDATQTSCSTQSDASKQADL
EP2 modulator – modulators of human EP2 prostaglandin E2 receptor | 260,000 compounds, 0.83% hits | EP2-expressing cells, cAMP HTRF FRET, PGE2 co-stimulation | induction, % at 25 µM;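 active = compounds whose cAMP rise, as percent of the full-agonist control response, exceeds 60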;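 also: rat C6 glioma line stably carrying human EP2 under a CMV promoter; the protocol text gives 20 µM as final concentration; 100% = response of wells given 1 µM PGE2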
NPY-Y1 antag – antagonists of human neuropeptide Y receptor Y1; P25929; HEK293-CNG Y1 cells, membrane potential fluorescence; NPY at EC95, then isoproterenol; inhibition, % at 3.6 µM; 200,000 compounds, 1% hits;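 active = inhibition above the campaign mean inhibition of all tested compounds plus 3 SD, cut at about 20% in these data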;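 also: 0% = DMSO wells given NPY plus isoproterenol and 100% = isoproterenol alone without NPY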
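Test system – HEK293 Y1/CNG channel cell line · Also added – NPY agonist 25 nM, then isoproterenol 1 µM plus Ro 20-1724 25 µM · Compound dosing – one concentration, 3.6 µM, in 0.4% DMSO · Schedule – compound incubation 1 h at room temperature, readout 45 min post-stimulation · Technique – fluorescence, membrane potential probe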
NPY-Y2 PAM-ag – human NPY-Y2 potentiation or agonism, primary screen. cells expressing NPY-Y2, potentiator/agonist read-out. AID 1359. activation, % at 3.6 µM. 220,000 compounds, 0.45% hits; in the data active = activation above about 27%;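 also: cells stimulated with NPY near EC25 plus isoproterenol at EC100; 0% = vehicle plus submaximal agonist and 100% = vehicle plus saturating agonist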
NPY-Y1 confirm – human NPY-Y1 potentiation or agonism, confirmation; shares compounds with NPY1 pot ag; cell-based NPY-Y1 potentiator/agonist assay; activation, % at 3.6 µM; 280 compounds, 20% hits; AID 1546; in the data active = activation above about 45%;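 also: cells challenged with NPY at its EC10 plus isoproterenol stimulus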
NPY-Y2 counter – potentiates or activates NPY-Y2, counter-screen for NPY-Y1 hits | shares compounds with NPY1 pot ag | 280 compounds, 20% hits | activation, % at 3.6 µM | HEK293-CNG cells, membrane-potential fluorescence (FLIPR), 1536-well | AID 1649
NPY-Y1 ag – counter-screen for NPY-Y1 potentiators: agonists of human NPY-Y1; shares compounds with NPY1 pot ag; HEK293 Y1-CNGC, membrane potential fluorescence, agonist mode; activation, % at 3.6 µM; 280 compounds, 50% hits;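 active = percent activation above the mean of DMSO-only control wells plus 3 SD of those wells, cut at about 18% in these data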;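 also: cells challenged with isoproterenol plus Ro 20-1724 with no NPY in test wells; Y1 agonism lowers isoproterenol-driven cAMP and reduces probe fluorescence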
NPY-Y2 ag – human NPY-Y2 agonism as NPY-Y1 counter-screen | shares compounds with NPY1 pot ag | activation, % at 3.6 µM | HEK293 Y2-CNGC, membrane potential fluorescence, agonist mode | 280 compounds, 67% hits | AID 1698;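 active = activation above the solvent-only control wells' mean plus 3 SD, cut at about 11% in these data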;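 also: 0% = DMSO with isoproterenol and 100% = 40 nM NPY maximal response; agonism lowers cAMP so well fluorescence drops in active wells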
CNGC inh 2 – CNG channel inhibition, counter-screen for NPY-Y1 potentiators. shares compounds with NPY1 pot ag. HEK293-CNG parental, isoproterenol cAMP, membrane potential fluorescence. AID 1704. 280 compounds, 42% hits. inhibition, % at 3.6 µM;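 active = inhibition above the mean of stimulated solvent-only control wells plus 3 SD, cut at about 22% in these data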;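 also: 0% = isoproterenol-stimulated DMSO wells and 100% = unstimulated DMSO wells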
NPY-Y2 confirm – confirmation of human NPY-Y2 receptor potentiators or agonists. shares compounds with NPY-Y2 PAM-ag. AID 1539. cell-based NPY-Y2 potentiator/agonist assay. activation, % at 3.6 µM. 450 compounds, 20% hits
NPY-Y1 potentiator – NPY-Y1 potentiation or agonism as NPY-Y2 counter-screen. activation, % at 3.6 µM. Y1 HEK293-CNG cells, membrane potential fluorescence. 450 compounds, 20% hits. shares compounds with NPY-Y2 PAM-ag; in the data active = activation above about 45%;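 also: cells stimulated with submaximal NPY then isoproterenol with phosphodiesterase inhibitor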
NPY-Y1 ag 2 – counter-screen for NPY-Y2 potentiators: agonists of human NPY-Y1. activation, % at 3.6 µM. AID 1702. shares compounds with NPY-Y2 PAM-ag. HEK293 Y1-CNGC, membrane potential fluorescence, agonism. 450 compounds, 37% hits;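 active = activation above the mean of DMSO-only control wells plus 3 SD, cut at about 18% in these data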;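 also: cells stimulated with 1 µM isoproterenol plus the PDE inhibitor Ro 20-1724; 0% = isoproterenol with DMSO and no NPY and 100% = 40 nM NPY; Y1 agonists lower the membrane potential dye signal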
CNGC inhibitor – cyclic nucleotide gated channel inhibition as counter-screen; shares compounds with NPY-Y2 PAM-ag; HEK293-CNG parental, isoproterenol cAMP, membrane potential fluorescence; inhibition, % at 3.6 µM; 450 compounds, 32% hits;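 active = inhibition above the control-well mean plus 3 SD of those wells, cut at about 22% in these data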;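 also: 0% = DMSO with isoproterenol and 100% = DMSO without isoproterenol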
Y2 agonist ctr – NPY-Y2 agonism, counter-screen for Y2 potentiators; shares compounds with NPY-Y2 PAM-ag; HEK293 Y2/CNGC cells, membrane potential fluorescence, agonist mode; activation, % at 3.6 µM; 450 compounds, 56% hits; AID 1710;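 active = activation above the mean of solvent-only control wells plus 3 SD, cut at about 10% in these data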;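 also: cells stimulated by isoproterenol with no NPY added so direct agonism is tested; 0% = DMSO with isoproterenol alone and 100% = NPY at EC100 plus isoproterenol; agonism lowers probe fluorescence through less cAMP and CNG channel opening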
Starred values were filed as active, the others as inactive; . = no result given; ! = not active in a repeat. Compounds with a hit are over-represented: about 2.8% of the library has one in this group of screens. Rule as the data show it, unless noted: active = activation above about 33%; inactive = the rest.

SMILES	NPY Y2 blocker	NPY1 pot ag	EP2 antag	EP2 modulator	NPY-Y1 antag	NPY-Y2 PAM-ag	NPY-Y2 confirm	NPY-Y1 potentiator	NPY-Y1 ag 2	CNGC inhibitor	Y2 agonist ctr	others
CC1=NN(c2ccccc2)C(=O)C1/C=C1\C(=O)NC(=O)N(c2cc(C)cc(C)c2)C1=O (stereo not given)	1	-12	8	30	-4	-4	.	.	.	.	.
CCC(=NCc1ccc(F)cc1)c1c(O)n(C)c(=O)n(C)c1=O	3	37*	6	2	4	0	.	.	.	.	.	NPY-Y1 confirm=-22;NPY-Y2 counter=-13;NPY-Y1 ag=-24;NPY-Y2 ag=-9;CNGC inh 2=-16
CC(=O)O[C@H]1CC[C@H]2[C@H]3CCC4=C[C@@H](C5SCCS5)[C@H](OC(C)=O)C[C@]4(C)[C@@H]3CC[C@]12C	.	.	30	28	.	.	.	.	.	.	.
COc1cccc(C2(O)CCN(CCNC(=O)c3cc(F)cc(F)c3)CC2)c1	.	.	12	-16	.	.	.	.	.	.	.
CN1CCN(c2cccc3c2C(=O)c2ccccc2C3=O)CC1	-2	23	8	-17	-5	33*	29	33	18*	24*	33*
CN1CCN(C2CC3(C)C(CCC4C3CCC3(C)C(O)C(N5CCN(C)CC5)CC43)CC2O)CC1 (stereo not given)	.	.	4	-36	.	.	.	.	.	.	.
O=C(Nc1ccncc1)c1cccn(Cc2ccccc2)c1=O	.	20	9	-28	-4	34*	2	-33	-25	-15	-10
Clc1cccc(N2CCNCC2)c1Cl	4	1	7	-11	8	32*	14	15	9	11	8
NCCc1ccc(O)cc1	4	-10	12	-8	0	-6	.	.	.	.	.
Cc1cccc(N2CCc3c2nc2ccccc2c3N)c1	-1	-43	20	-49	1	68*!	28	39	-18	1	23*
